Compound activity from PubChem.
Shown are actives, neighbours in structure and some others; about 1.3% of the full set was active somewhere.
DDE Tn6 FP inh: inhibitors of Tn6 peptide binding to fibrin DD(E), primary screen, biochemical, fluorescence polarization, human fibrin, Tn6 probe | Fibrin DD(E) TRITC-Tn6 fluorescence polarization displacement | hit rate 0.21% among 370,000 | AID 720509, 2013 | Fibrinogen beta chain (Homo sapiens), P02675 | inhibition, % at 8.3 µM;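 active = inhibition above a per-campaign cutoff: mean of compounds within control limits plus 3 SD, cut at about 15% in these data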;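 also: 0% = median of all compound wells on the plate and 100% = blocking peptide control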
aDG glyco up: activators of alpha-DG glycosylation, primary screen, uHTS, Pro5-aDG cells, AlphaScreen; alpha-DG glycosylation AlphaScreen (IIH6); 0% Pro5, 100% B10-LARGE cell signal; activation, % at 10 µM; hit rate 0.22% among 360,000; AID 624168, 2012;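 active = activation of at least 8% versus controls, or a plate z-score of at least 8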;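 also: Pro5 are CHO cells carrying HIG-tagged alpha-DG that lacks glycosylation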
CendR NRP1 mod: modulators of CendR peptide binding to NRP-1, primary screen, biochemical, fluorescence polarization, uHTS; Neuropilin-1 (Homo sapiens), O14786; FAM-RPARPAR peptide binding to NRP-1; inhibition, % at 25 µM; hit rate 0.85% among 360,000; AID 602438, 2012;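 active = inhibition or corrected inhibition above about 18%, plus a signal ratio from 0.5 to 1.5, limit read from the data, passing the limit was not always enough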
Tn7 DDE FP: inhibitors of Tn7 peptide binding to fibrin DD(E), primary screen, biochemical, fluorescence polarization, human fibrin, Tn7 probe; hit rate 0.13% among 370,000; FP displacement of FITC-Tn7 peptide from fibrin DD(E); 0% = median of compound wells per plate; inhibition, % at 8.3 µM;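 active = inhibition above the mean of compounds falling within the control limits plus 3 SD of them, cut at about 14% in these data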;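 also: 0% = plate median of compound wells and 100% = 10 µM Aha-Tn7 peptide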
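system = human fibrin DD(E) protein | quantity = DD(E) 2 µM final | medium = Tris/NaCl/CaCl2 buffer, pH 7.8 | also added = labelled Tn7 tracer, 0.1 µM | compound dosing = single point at 8.3 µM | timing = compound with protein 10 min, then 3 h after probe, room temperature | signal = FP measurement | benchmarks = Aha-Tn7 high control | repeats = one replicate per compound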
The depositor's hits bear a star; / = no result shown.

SMILES | DDE Tn6 FP inh | aDG glyco up | CendR NRP1 mod | Tn7 DDE FP
Cc1ccnc(SCc2cc(=O)c(OC(=O)c3ccc(C)c([N+](=O)[O-])c3)co2)n1 | -6 | / | / | 6
O=C(Nc1cccc(F)c1)N1CCc2nc(NCc3cccc(Oc4ccccc4)c3)ncc2C1 | 3 | 1 | -9 | -3
CCCCOc1ccc(S(=O)(=O)N2CCCCCC2)cc1 | -3 | 0 | 9 | -1
COc1ccc(-c2cn(CCO)c(-c3ccc(Cl)nc3)n2)cc1 | 0 | 0 | 18* | -5
O=C(C[C@H]1C[C@@H]2c3cc(NC(=O)c4cccnc4)ccc3O[C@@H]2[C@H](CO)O1)NCc1ccncc1 | -1 | 0 | 9 | -3
CC(=O)N/N=C/c1cc(C(C)C)cc(/C=N/NC(C)=O)c1O | 1 | 1 | 41* | -1
O=C(CC1(O)C(=O)Nc2ccccc21)c1ccccc1O (configuration not stated) | -1 | 0 | 6 | 5
CC[C@@]1(O)C(=O)OCc2c1cc1n(c2=O)Cc2cc3c(CN(C)C)c(O)ccc3nc2-1 | 10 | 0 | 142 | 30*
C[C@@H](NC(=O)c1nc[nH]c1C(=O)NCc1ccccc1)c1ccccc1 | -7 | 0 | 26* | 3
CCCCNC(=O)NS(=O)(=O)c1ccc(NC(=O)CSc2nnc(-c3ccc(Cl)cc3)n2N)cc1 | 3 | / | / | 7
N#Cc1c(-c2ccco2)nc(NCC2CCCO2)[nH]c1=O (configuration not stated) | 0 | 0 | 27* | 0
C=CCNc1ccc2c(c1)OC[C@H](Cc1ccccc1)NS2(=O)=O | -4 | / | / | 1
CCc1nc(-c2cc3ccc(C)cc3[nH]c2=O)no1 | -2 | 0 | 6 | -6
C=CCn1c(SCC(=O)Nc2ccccc2OCC)nnc1-c1ccc(C(C)(C)C)cc1 | 1 | / | / | -6
CC(C)NC(=O)N(C)C[C@H]1Oc2ccc(NC(=O)Nc3ccccc3)cc2C(=O)N([C@@H](C)CO)C[C@@H]1C | -7 | 0 | 9 | 3
COc1ccc(CCC(=O)N2CCCc3ccccc32)cc1 | -6 | 0 | 28* | 0
Cc1cc(OCC(=O)NCCCn2ccnc2)c2c(C)cc(=O)oc2c1 | 9 | 0 | 20* | 3
CCC1(CC)NC(=O)N(CC(=O)OCC(=O)Nc2cc(OC)ccc2OC)C1=O | -4 | 0 | 24* | -1
CC1CCN(C(=O)c2nc[nH]c2C(=O)N2CCc3ccccc3C2)CC1 | -4 | 0 | 29* | -4
COC(=O)[C@]12C[C@H](CC(=O)N3CCCCC3)C(=O)N(Cc3ccco3)C1=C[C@H](C1CCCC1)O[C@@H]2C | -8 | / | / | -8
Cc1cc(NC(=O)CSc2ccc(-c3nc4cc(C)c(C)cc4[nH]3)cn2)no1 | / | 0 | -41 | /
CC(=O)C1=CCC(c2ccc(Cl)cc2)N(S(=O)(=O)c2ccccc2C)C1 (configuration not stated) | -6 | 0 | 14 | 2
CCOC(=O)N1C2=NC(C(=O)OC)=C(C(=O)OC)[C@@H]3N(C)c4ccc(OC)cc4[C@]23C[C@H]1C(=O)OC | 5 | 0 | 25* | 7
NCCCC[C@H]1CN=C(N)N1CCC12CC3CC(CC(C3)C1)C2 | 8 | 0 | 38* | -5
CC(C)c1ccc(NC(=O)C2(C)Cc3c(-c4ccccc4)ccnc3O2)cc1 (configuration not stated) | 0 | 0 | 1 | 0
SMILES | DDE Tn6 FP inh | aDG glyco up | CendR NRP1 mod | Tn7 DDE FP
COc1ccc(S[C@]2(C(=O)N(C)C)CC(=O)N(c3ccc(C#N)cc3)[C@@H]2c2ccc(OC)cc2)cc1 | 1 | / | / | -3
O=C(NC1CC1)c1ccc(COc2ccc(F)cc2)o1 | -2 | 0 | 25* | -8
O=C1CN(S(=O)(=O)c2cc(Cl)ccc2Cl)c2ccccc2N1 | -8 | 0 | 22* | 4
CCOC(=O)C1=C(C(=O)OCC)C2N(Cc3ccc(Br)cc3)c3ccccc3[C@@]23C[C@@H](C(=O)OC)N(S(=O)(=O)c2ccc(Br)cc2)C3=N1 (some centres not stated) | -6 | / | / | 2
Cc1ccc(S(=O)(=O)NC(=NC2CCCCC2)c2ccc(Cl)cc2)cc1 | / | 0 | 21* | /
O=C(/C=C/c1cccnc1)c1ccc([N+](=O)[O-])cc1 | -3 | 0 | 8 | -1
CN(C)c1ccc(NC(=O)Nc2nc(C(N)C3CCCCC3)cs2)cc1 (configuration not stated) | -3 | 1 | -5 | 2
CC(=O)Nc1ccc(SC[C@H](Cc2ccccc2)N2CC[C@@H](C(C)(C)C)CCC2=O)cc1 | -2 | 0 | 28* | -6
CCOc1cc(C(=S)N2CCOCC2)ccc1OS(=O)(=O)c1ccc(OC)cc1 | -2 | 0 | 30* | 1
O=C1CCN(Cc2ccccc2)S(=O)(=O)c2ccccc21 | 4 | 0 | 24* | 4
Cc1oc(-c2ccccc2)cc1C(=O)Nc1cccc(C(=O)O)c1 | -4 | 0 | -6 | 1
O=C1C(NS(=O)(=O)c2cccs2)=C(N2CCN(c3cccc(Cl)c3)CC2)C(=O)c2ccccc21 | 6 | -1 | 40* | 0
C#CCOCCOCCOCCNc1nc(N2CCN(C(=O)[C@H](CCCCN)n3cc([C@@H](N)C(C)CC)nn3)CC2)nc(N2CCN(C(=O)[C@H](CCCCN)n3cc([C@@H](N)CC(C)C)nn3)CC2)n1 (some centres not stated) | 5 | 0 | 22* | -6
Cc1ccccc1N(C)C(=O)Cn1nnc(-c2ccccc2F)n1 | -7 | / | / | 2
O=C(c1ccc(-c2cccc(Cl)c2)o1)N1CCN(c2ccc([N+](=O)[O-])cc2)CC1 | 2 | 1 | 29* | -9
CCOc1ccc(S(=O)(=O)NC2=NCCCCC2)cc1 | 7 | 0 | 18* | -11
CC(C)N(C[C@@H]1CSCCS(=O)(=O)N1)C(C)C | 3 | / | / | -2
O=C(NCc1ccccc1)[C@@H]1CCCN1C(=O)[C@H]1CCCN1C(=O)C1CCCCC1 | -3 | / | / | -8
O=C(CN1C(=O)NC(Cc2ccccc2)C1=O)Nc1ccc(F)cc1 (configuration not stated) | 5 | 0 | 3 | 1
COc1ccc(N2C(=O)CCC(C(=O)NCc3ccccn3)C2c2ccc(F)cc2)cc1 (configuration not stated) | -8 | 0 | -4 | -8
COCCCNC(=O)/C=C/[C@H]1O[C@@H](n2cnc3c(NC(=O)c4ccccc4)ncnc32)[C@H](O)[C@@H]1O | -3 | 0 | -1 | 5
c1nc(NCC2CC2)c2cc(-c3ccc4c(c3)OCO4)ccc2n1 | -24 | / | / | 10
COc1ccc(S(=O)(=O)N2CC(=O)Nc3ccccc32)cc1 | 3 | 0 | -7 | -4
